Dynein cargo inh: dynein cargo transport inhibition | 3617.4 mouse cells, GR-EGFP nuclear translocation imaging; test concentration mostly 20 µM; stimulated with dexamethasone, 1 µM; active compounds read low | z-score, hits read low | hit rate 0.47% among 220,000 | AID 1381;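 active means plate z-score of nuclear minus cytoplasmic receptor signal below a set negative limit, without overly bright fluorescence or cell loss, cut at about -3.5 in these data, passing the limit was not always enough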;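 further: z-score of nuclear minus cytoplasmic ring GR-EGFP intensity difference per well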
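Buffer or medium: tet-free, stripped-serum medium; reagent: dexamethasone at 1.0 µM final, 30 min; incubation: 48 h induction, 1 h compound, 30 min dex at 37 °C; measured by: formaldehyde fixation, Hoechst nuclear stain, 10x automated fluorescence imaging; read-out: nuclear-to-cytoplasmic GR-EGFP distribution per well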
NCF1 inh: inhibitors of human p47phox binding | P14598 | p47phox/p22phox peptide binding, fluorescence polarization, 2 h | inhibition, % at 24.7 µM | hit rate 0.53% among 220,000 | AID 1274;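 active means inhibition above about 30%, limit read from the data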;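 further: 0% = p47phox with labelled peptide and 100% = labelled peptide alone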
Target sequence (P14598 whole entry, looked up): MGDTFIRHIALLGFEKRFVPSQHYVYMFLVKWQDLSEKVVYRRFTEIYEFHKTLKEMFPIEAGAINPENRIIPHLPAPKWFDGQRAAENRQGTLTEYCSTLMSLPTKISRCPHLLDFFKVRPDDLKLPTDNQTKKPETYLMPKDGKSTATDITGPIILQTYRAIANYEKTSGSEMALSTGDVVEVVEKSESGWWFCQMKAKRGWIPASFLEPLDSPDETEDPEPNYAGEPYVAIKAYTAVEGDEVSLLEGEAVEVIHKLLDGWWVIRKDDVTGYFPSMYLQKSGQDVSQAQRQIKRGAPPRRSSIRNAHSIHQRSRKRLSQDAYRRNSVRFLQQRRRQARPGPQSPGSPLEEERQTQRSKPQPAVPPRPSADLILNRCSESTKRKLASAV
p-CIP stab down: p/CIP protein destabilization; Q05BA5; hit rate 0.01% among 290,000; decrease of EGFP signal, % at 10 µM; F442A p/CIP-EGFP cells, EGFP fluorescence, 16 h; AID 1984;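 active means EGFP signal decrease of at least 30% at 10 µM or well 3 SD below plate mean, unless failing retest; inactive means the rest, including hits failing retest or dose response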
RAM inhibit: blocks the yeast RAM network | inhibition, % at 50 µM | hit rate 1.8% among 190,000 | S. cerevisiae dse1pr::URA3 reporter, 5-FOA growth OD615, 2 d; analog-sensitive cbk1-as2 kinase mutant strain;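 active means inhibition above a set limit, 3 SD over mean compound inhibition, cut at about 8.4% in these data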;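 further: 0% = DMSO-only wells with no growth and 100% = 10 µM 1-NA-PP1 full growth; inhibition rescues growth on 5-FOA so higher OD means more RAM inhibition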
Starred values were filed as active, the others as inactive; x = not tested or not shown; ! = a repeat was not active. Shown are actives, neighbours in structure and some others; about 1.9% of the full set was active somewhere.

SMILES	Dynein cargo inh	NCF1 inh	p-CIP stab down	RAM inhibit
CN(C[C@H](CC1CCCCC1)N(C[C@H](Cc1ccccc1)N(CCc1ccccc1)N=O)N=O)N=O	-0.67	-6	1	11*
COC(=O)c1sccc1N/N=C/c1cccc(Oc2ccccc2)c1	-0.7	-5	1	8.5*
CSc1ccc(CN2CCN(C(=O)CC(C)C)CC2)cc1	x	x	-4	x
CCOC(=O)c1ccc(N2C(=O)CC(NNC(=O)c3ccc(Br)s3)C2=O)cc1 (stereo not drawn)	-1.2	-15	2	x
O=C1CN(C(=O)NCCC(=O)NC2CCCCC2)c2ccccc2N1	x	x	-12	x
COC(=O)c1ccc(CSc2cc(C)c3cccc(C)c3n2)o1	0.44	-8	-5	8.5*
COc1ccc(C2CC3(CC(C)(C)NC(=S)N3)Oc3cc(O)cc(C)c32)cc1 (stereo not drawn)	0.45	-17	9	9.7*
CCOC(=O)c1c(NC(=O)c2cccs2)sc(CC)c1-c1cccs1	-1.6	1	-2	10*
Cc1ccc(SCCNC(=O)c2ccc(CN3CCOCC3)cc2)cc1	-0.21	2	-2	0
O=C(CCl)Nc1nc(-c2ccco2)c(-c2ccco2)s1	-2.9	-26	-3	1
CCOc1cc(NC(=O)C2CCCO2)c(OCC)cc1NC(C)=O (stereo not drawn)	-0.049	103*	-12	0
CC1CCN(c2oc(Cc3cccc4ccccc34)nc2C#N)CC1	-0.22	-2	-12	10*
CNC(=S)N/N=C1\C(=O)c2cccc3cccc1c23	0.84	-6	-5	2
CN(/N=C/c1ccc2c(c1)OCO2)c1ccccc1	0.56	-13	-6	4
Cc1ccc(S(=O)(=O)Oc2ccc(C3C4=C(CCCC4=O)N(CCC(=O)O)C4=C3C(=O)CCC4)cc2Cl)cc1	-0.51	-10	-5	8.9*
O=c1[nH]c(/C=C\c2ccccc2F)nc(O)c1[N+](=O)[O-]	x	x	-19	x
CC1CCCC(NC(=O)COC(=O)CCc2ccccc2)C1C (stereo not drawn)	0.38	-4	8	0
Cc1cc(C)c(OCC(O)CN2CCN(C(=O)c3ccccc3)CC2)c(C)c1 (stereo not drawn)	x	x	-13	x
Cc1cc(C)n2nc(N)c(N=Nc3ccc(Cl)cc3)c2n1	0.099	6	-7	9.5*
Cc1c(CCOC(=O)C23CC4(C)CC(C)(CC(C)(C4)C2)C3)sc[n+]1CC(=O)c1ccccc1	-0.95	33*	-8	-2
CCc1sc(N(C(=O)Cc2ccccc2)c2cccc(F)c2)nc1-c1ccc(C)cc1	0.72	-10	-5	8.9*
Cc1c(O)nc(SCC(=O)Nc2ccc3c4c(cccc24)CC3)n(-c2ccc(F)cc2)c1=O	0.37	-4	-1	9.2*
COc1ccc(Cl)cc1N1C(=O)/C(=C\c2sccc2C)N=C1SCC(=O)NC1CC1	0.6	-41	10	8.6*
CCCCN(CCCNC(=O)CN1C(=O)COc2ccc(S(=O)(=O)N3CCC(C)CC3)cc21)Cc1ccccc1	x	x	-1	x
O=C(CCCCCCCC(=O)c1ccccc1)c1ccccc1	-0.19	-7	-14	0
SMILES	Dynein cargo inh	NCF1 inh	p-CIP stab down	RAM inhibit
CCCCNC(=S)N/N=C1\C(=O)c2cccc3cccc1c23	-0.34	-2	-7	9.1*
Cc1cc(C)n(-c2ccc(C(=O)Nc3ccc4c(c3)OCO4)cc2)n1	0.076	-9	4	1
CCOC(=O)c1ccc(N=c2sc(C(=O)OC)cc(=O)n2CCCN2CCOCC2)cc1	-3.6*!	-24	-10	0
O=C(CSc1nnc(Cc2cc(=O)[nH]c(=O)[nH]2)n1-c1ccccc1)N1CCCc2ccccc21	0.34	-2	-3	8.6*
c1ccc2cc(OCCOCCOc3ccc4ccccc4c3)ccc2c1	-0.12	-13	0	x
Cc1ccc(N=Cc2nc(-c3ccc(C)cc3)oc2O)cc1	2	x	2	3
COc1ccc(/C=C/C(=O)NC(=S)Nc2cc3oc4ccccc4c3cc2OC)cc1	-0.14	20	0	3
CCOC(=O)C1(Cc2cccc(OC)c2)CCCN(CCO)C1 (stereo not drawn)	x	x	2	x
CCCc1cc(=O)[nH]c(SCC(=O)Nc2ccc(C)cc2)n1	0.046	6	0	8.5*
O=C(Nc1ccccc1N1CCCC1)c1cc2ccccc2o1	-0.79	-14	5	1
N#Cc1c(N)n(CCOC(=O)c2cccc(Br)c2)c2nc3ccccc3nc12	-0.049	-13	0	5
Cc1cc(C(=O)CSc2nc(N)cc(=O)[nH]2)ccc1F	x	x	-8	x
CCN(CC)C(=O)CSc1nc(-c2cccs2)cc(-c2cccs2)c1C#N	0.17	-33	-14	8.4*
Cc1cc(SCC(=O)OCC(=O)NC(C)c2ccccc2)c(C)cc1Br (stereo not drawn)	-0.56	-10	2	10*
O=C(c1ccco1)N(Cc1ccc([N+](=O)[O-])cc1)c1ccc(Br)cc1	1.5	2	4	8.4*
COC(=O)c1ccc(COC(=O)CCc2nc(-c3ccccc3)c(-c3ccccc3)o2)cc1	-0.78	-8	-2	11*
COc1cccc(NC(=O)NC2CCCc3ccccc32)c1 (stereo not drawn)	-0.96	-3	2	8.8*
Cc1cc(C)n(C(N)=NC(=O)c2ccc([N+](=O)[O-])cc2)n1	0.34	-9	42*	x
C=CCNC(=S)Nc1sc2c(c1C(=O)OCC)CCN(C(=O)OCC)C2	1.2	-4	-27	2
Cc1ccc2nc(NC(=O)CSc3nnc(C)c(=O)n3N)sc2c1	-1.1	-10	-6	8.9*
CCOC(=O)c1nc(S(C)(=O)=O)ncc1N1CCOCC1	-1.3	-9	-4	1
c1ccc(-c2cnn3c(-c4ccccc4)c(-c4ccccc4)nc3n2)cc1	-1.3	-15	-27	4
CCOc1cc(N2CCOCC2)c(OCC)cc1NS(=O)(=O)c1ccc(Cl)s1	-0.35	59*	7	2
CNC(=S)N1CCc2cc(OC)c(OC)cc2C1	-0.62	-1	-6	x
COc1ccc(CCNC(=O)CCC(=O)n2ncc3ccc(Cl)cc32)cc1OC	x	x	-5	x
SMILES	Dynein cargo inh	NCF1 inh	p-CIP stab down	RAM inhibit
CC(C)(C)N(Cc1ccccc1)C(=O)CSc1nnc(CNc2ccc(F)cc2)o1	-1	-12	-2	8.6*
COc1cc2cc(C(=O)O)n(C)c2c(OC)c1OC	-0.77	60*	-9	2
C=CCN(CC=C)c1cnn(-c2nc3ccccc3[nH]2)c(=O)c1Cl	0.096	-10	-17	1
O=c1oc2ccccc2n1CCCCCn1c(=O)oc2ccccc21	-0.82	3	1	1
Cc1ccc(C)c2[nH]c(=O)c(CCNC(=O)c3cc4ccccc4o3)cc12	-0.26	-18	-7	8.5*
Cc1ccc(NC(=O)c2cc(NC(=O)CCC(=O)O)ccc2N2CCCCC2)cc1	-0.52	-15	-5	9.0*

Source: PubChem BioAssay
